Data: publication PMC11585990 (Drug Design, Development and Therapy, 2024)

Assays:
HDAC2 = HDAC2 (Homo sapiens, UniProt Q92769); experiment: In vitro HDAC2 inhibition assay; format: biochemical; details: recombinant human HDAC2, Boc-Lys(acetyl)-AMC
ATM = ATM (Homo sapiens, UniProt Q13315); experiment: In vitro ATM inhibition assay; format: biochemical; details: recombinant human ATM, p53 substrate, HTRF
[1] = In vivo antitumor assay, body weight of mice; design: species or system nu/nu mice; details: NTERA-2 cL.D1 xenograft, nude mice, 10 mg/kg daily intraperitoneal, 15 days
In short: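 Male nu/nu mice aged 4–6 weeks received subcutaneous NTERA-2 cL.D1 cells (1×10⁷ in PBS). Once tumors reached 90–120 mm³, mice were randomized into four groups: vehicle, two reference inhibitors, or test compound, each at 10 mg/kg by daily intraperitoneal injection. Body weight and caliper tumor volume were recorded every 3 days for 15 days. n = 6 per group; mean ± SD.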

HDAC2, sequence (Q92769 whole entry): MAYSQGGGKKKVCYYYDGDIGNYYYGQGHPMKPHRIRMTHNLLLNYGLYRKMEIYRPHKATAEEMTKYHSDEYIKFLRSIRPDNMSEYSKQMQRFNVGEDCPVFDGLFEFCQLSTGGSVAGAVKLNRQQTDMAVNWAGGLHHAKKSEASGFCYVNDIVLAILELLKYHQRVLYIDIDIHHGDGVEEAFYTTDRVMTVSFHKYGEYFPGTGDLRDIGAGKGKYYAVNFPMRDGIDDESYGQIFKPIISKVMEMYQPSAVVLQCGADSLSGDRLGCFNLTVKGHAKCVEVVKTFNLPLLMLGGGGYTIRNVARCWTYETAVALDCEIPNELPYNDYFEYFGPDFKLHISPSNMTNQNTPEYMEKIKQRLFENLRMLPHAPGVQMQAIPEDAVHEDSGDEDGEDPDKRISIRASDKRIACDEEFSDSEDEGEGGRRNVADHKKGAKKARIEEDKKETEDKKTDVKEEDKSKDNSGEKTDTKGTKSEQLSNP
ATM, sequence (Q13315 whole entry): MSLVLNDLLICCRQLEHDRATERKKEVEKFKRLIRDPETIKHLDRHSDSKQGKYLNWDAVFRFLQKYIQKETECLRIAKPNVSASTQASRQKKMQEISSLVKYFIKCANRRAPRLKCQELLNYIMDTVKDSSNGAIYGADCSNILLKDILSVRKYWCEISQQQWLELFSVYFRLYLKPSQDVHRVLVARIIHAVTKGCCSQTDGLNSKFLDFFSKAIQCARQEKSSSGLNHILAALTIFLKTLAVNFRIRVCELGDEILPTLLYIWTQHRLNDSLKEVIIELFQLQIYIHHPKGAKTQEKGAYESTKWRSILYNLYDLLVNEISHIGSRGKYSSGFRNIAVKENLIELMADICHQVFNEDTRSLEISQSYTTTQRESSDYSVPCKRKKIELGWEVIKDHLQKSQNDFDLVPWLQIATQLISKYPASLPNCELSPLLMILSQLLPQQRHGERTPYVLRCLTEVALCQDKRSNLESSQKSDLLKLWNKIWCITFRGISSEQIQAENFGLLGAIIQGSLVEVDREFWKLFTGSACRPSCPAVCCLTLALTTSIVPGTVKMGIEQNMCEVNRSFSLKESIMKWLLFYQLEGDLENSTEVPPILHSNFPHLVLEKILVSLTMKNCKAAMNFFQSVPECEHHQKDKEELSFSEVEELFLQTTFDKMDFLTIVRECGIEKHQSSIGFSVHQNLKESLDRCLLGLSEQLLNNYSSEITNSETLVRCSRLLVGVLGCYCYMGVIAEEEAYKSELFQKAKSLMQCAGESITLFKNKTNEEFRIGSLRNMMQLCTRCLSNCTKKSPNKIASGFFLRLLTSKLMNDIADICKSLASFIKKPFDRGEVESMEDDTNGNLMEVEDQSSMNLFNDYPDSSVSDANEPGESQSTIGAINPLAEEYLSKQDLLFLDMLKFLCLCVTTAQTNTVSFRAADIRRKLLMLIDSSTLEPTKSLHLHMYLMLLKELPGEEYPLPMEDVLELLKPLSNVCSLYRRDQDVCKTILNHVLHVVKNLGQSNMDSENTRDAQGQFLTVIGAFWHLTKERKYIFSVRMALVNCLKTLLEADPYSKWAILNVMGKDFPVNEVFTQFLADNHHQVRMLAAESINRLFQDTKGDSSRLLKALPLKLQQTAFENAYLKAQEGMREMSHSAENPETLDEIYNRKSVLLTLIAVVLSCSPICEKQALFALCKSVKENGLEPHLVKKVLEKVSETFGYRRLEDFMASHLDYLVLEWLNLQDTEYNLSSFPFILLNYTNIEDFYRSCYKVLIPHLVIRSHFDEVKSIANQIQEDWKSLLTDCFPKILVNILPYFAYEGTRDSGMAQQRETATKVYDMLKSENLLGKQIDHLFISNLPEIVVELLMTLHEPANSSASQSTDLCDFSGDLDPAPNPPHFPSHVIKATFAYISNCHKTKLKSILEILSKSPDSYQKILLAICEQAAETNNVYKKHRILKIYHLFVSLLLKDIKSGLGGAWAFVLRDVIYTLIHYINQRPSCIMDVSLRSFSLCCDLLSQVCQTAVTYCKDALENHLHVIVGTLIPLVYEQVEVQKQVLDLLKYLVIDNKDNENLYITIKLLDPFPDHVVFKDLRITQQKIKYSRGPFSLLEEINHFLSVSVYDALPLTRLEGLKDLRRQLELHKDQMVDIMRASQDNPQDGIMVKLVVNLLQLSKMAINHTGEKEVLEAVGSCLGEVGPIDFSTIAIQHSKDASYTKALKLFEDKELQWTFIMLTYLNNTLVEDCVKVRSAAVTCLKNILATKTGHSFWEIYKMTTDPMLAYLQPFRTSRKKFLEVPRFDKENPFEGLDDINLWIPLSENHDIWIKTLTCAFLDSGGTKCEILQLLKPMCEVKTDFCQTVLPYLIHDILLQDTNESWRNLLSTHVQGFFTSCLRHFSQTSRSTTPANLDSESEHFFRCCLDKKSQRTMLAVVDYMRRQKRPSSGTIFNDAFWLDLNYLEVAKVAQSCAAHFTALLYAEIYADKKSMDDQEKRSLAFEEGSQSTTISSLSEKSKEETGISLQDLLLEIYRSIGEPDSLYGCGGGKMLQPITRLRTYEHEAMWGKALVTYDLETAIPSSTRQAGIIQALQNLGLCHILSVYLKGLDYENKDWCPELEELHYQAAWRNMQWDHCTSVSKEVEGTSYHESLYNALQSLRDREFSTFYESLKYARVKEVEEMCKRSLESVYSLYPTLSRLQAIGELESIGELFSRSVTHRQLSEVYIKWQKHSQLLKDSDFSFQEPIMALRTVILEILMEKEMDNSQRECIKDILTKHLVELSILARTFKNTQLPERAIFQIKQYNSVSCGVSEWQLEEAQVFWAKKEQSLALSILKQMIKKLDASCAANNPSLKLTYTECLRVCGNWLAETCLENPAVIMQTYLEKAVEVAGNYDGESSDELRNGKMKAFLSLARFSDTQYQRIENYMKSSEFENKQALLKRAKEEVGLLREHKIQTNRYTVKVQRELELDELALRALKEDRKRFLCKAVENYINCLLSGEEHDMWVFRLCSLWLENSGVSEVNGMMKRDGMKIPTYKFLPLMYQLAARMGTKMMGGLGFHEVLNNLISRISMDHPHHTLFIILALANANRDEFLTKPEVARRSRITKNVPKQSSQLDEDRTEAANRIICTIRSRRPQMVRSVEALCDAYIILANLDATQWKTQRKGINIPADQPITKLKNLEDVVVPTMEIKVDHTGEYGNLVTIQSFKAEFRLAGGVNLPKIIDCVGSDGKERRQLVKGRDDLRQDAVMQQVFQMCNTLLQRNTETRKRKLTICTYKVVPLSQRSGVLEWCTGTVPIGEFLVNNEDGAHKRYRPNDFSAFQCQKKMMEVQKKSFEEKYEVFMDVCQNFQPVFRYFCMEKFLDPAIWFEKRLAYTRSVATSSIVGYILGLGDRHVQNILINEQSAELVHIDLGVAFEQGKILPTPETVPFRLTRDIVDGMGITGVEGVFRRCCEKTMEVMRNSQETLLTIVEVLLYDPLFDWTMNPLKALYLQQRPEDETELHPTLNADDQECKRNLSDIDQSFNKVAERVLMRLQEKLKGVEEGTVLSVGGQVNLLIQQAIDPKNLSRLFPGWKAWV

Row | HDAC2 (IC50, nM) (HDAC2) | HDAC2 (IC50, nM) (HDAC2; listed as lartesertib) | ATM (IC50, nM) (ATM) | ATM (IC50, nM) (ATM; listed as vorinostat) | SMILES | body weight of mice [1]
1 | no inhibition | no inhibitory effect |  |  | COc1cc2ncc3c(c2cc1-c1cn(C)nc1C)n(-c1c(F)cncc1OC)c(=O)n3C [Lartesertib] | 
2 |  |  | no inhibition | did not affect | O=C(CCCCCCC(=O)Nc1ccccc1)NO [Vorinostat] | slight decrease
